The source of these data is ChEMBL document CHEMBL4118021, “Studies of TAK1-centered polypharmacology with novel covalent TAK1 inhibitors” (Bioorg Med Chem, 2017).

Assay [1] addresses Probable ATP-dependent RNA helicase DDX17 (Homo sapiens) (UniProt Q92841). As to the kind of experiment: Binding affinity to DDX17 in human NCI-H23 cells at 1 uM by mass spectrometry based pull down assay. Type of assay: cell-based.
In assay [2] the target is Aldehyde dehydrogenase family 3 member A2 (Homo sapiens) (UniProt P51648). Briefly: Binding affinity to ALDH3A2 in human NCI-H23 cells at 1 uM by mass spectrometry based pull down assay. In kind it is cell-based.
The target in assay [3] is Plakophilin-1 (Homo sapiens) (UniProt Q13835). As to the kind of experiment: Binding affinity to PKP1 in human NCI-H23 cells at 1 uM by mass spectrometry based pull down assay. Type of assay: cell-based.
Assay [4] has as its target Dynamin-binding protein (Homo sapiens) (UniProt Q6XZF7). As to the kind of experiment: Binding affinity to DNMBP in human NCI-H23 cells at 1 uM by mass spectrometry based pull down assay. Type of assay: cell-based.
For assay [5], the target named is Inter-alpha-trypsin inhibitor heavy chain H2 (Homo sapiens) (UniProt P19823). As to the kind of experiment: Binding affinity to ITIH2 in human NCI-H23 cells at 1 uM by mass spectrometry based pull down assay. Type of assay: cell-based.
In assay [6] the target is Ubiquitin carboxyl-terminal hydrolase 5 (Homo sapiens) (UniProt P45974). As to the kind of experiment: Binding affinity to USP5 in human NCI-H23 cells at 1 uM by mass spectrometry based pull down assay. In kind it is cell-based.
The target in assay [7] is RuvB-like 2 (Homo sapiens) (UniProt Q9Y230). Briefly: Binding affinity to RUVBL2 in human NCI-H23 cells at 1 uM by mass spectrometry based pull down assay. In kind it is cell-based.
Assay [8] addresses Tropomyosin alpha-4 chain (Homo sapiens) (UniProt P67936). Briefly: Binding affinity to TPM4 in human NCI-H358 cells at 1 uM by mass spectrometry based pull down assay. Type of assay: cell-based.
Assay [9] deals with Cancer-related nucleoside-triphosphatase (Homo sapiens) (UniProt Q9BSD7). Briefly: Binding affinity to NTPCR in human NCI-H358 cells at 1 uM by mass spectrometry based pull down assay. Type of assay: cell-based.
For assay [10], the target named is 80S Ribosome (Homo sapiens) (UniProt P08865+P42677+P62753+P15880+P23396+P61247+P62701+P22090+P46782+P62081+P62241+P46781+P46783+P62280+P25398+P62277+P62263+P62841+P62244+P62249+P08708+P62269+P39019+P60866+P63220+P62266+P62847+P62851+P62854+P62979+P62857+P62273+P62861+P39023+P36578+P46777+Q02878+P18124+P62424+P62917+P32969+P27635+P62906+P62913+P30050+P26373+P40429+P50914+P61313+P18621+Q07020+Q02543+P84098+P46778+P35268+P62829+P62750+P83731+P61254+P61353+P46776+P46779+P47914+P62888+P62899+P62910+P49207+P42766+P18077+Q9Y3U8+P83881+P61927+P61513+P63173+P62891+P62945+P05388+P05386). Briefly: Binding affinity to RPL31 in human NCI-H358 cells at 1 uM by mass spectrometry based pull down assay. In kind it is cell-based.

Assay [11] addresses Kelch-like ECH-associated protein 1 (Homo sapiens) (UniProt Q14145). Briefly: Binding affinity to KEAP1 in human NCI-H358 cells at 1 uM by mass spectrometry based pull down assay. In kind it is cell-based.
Assay [12] deals with Actin-related protein 2/3 complex subunit 1B (Homo sapiens) (UniProt O15143). As to the kind of experiment: Binding affinity to ARPC1B in human NCI-H358 cells at 1 uM by mass spectrometry based pull down assay. Type of assay: cell-based.
Assay [13] addresses Cytochrome c (Homo sapiens) (UniProt P99999). As to the kind of experiment: Binding affinity to CYCS in human NCI-H358 cells at 1 uM by mass spectrometry based pull down assay. Type of assay: cell-based.
Assay [14] addresses T1, Dual specificity mitogen-activated protein kinase kinase 4 (Homo sapiens) (UniProt P45985).
T1 sequence (whole entry): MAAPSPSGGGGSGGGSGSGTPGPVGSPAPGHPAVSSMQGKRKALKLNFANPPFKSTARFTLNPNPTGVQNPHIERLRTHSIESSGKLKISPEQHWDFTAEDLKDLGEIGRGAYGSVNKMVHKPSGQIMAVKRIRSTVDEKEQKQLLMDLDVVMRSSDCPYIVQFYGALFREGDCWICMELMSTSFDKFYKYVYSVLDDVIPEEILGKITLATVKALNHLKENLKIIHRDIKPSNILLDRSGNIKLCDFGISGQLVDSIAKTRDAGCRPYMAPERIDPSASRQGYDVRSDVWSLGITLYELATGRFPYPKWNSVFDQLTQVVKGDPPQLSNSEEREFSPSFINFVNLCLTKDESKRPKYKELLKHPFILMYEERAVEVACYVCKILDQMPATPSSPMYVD
Briefly: Inhibition of human MEK4 (84 to 399 residues) expressed in mammalian expression system assessed as enzyme activity at 1 uM by KINOMEScan assay relative to control. Details: scale not given: the % may be the effect or the level left. The essentials:
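In vitro ATP-site competition binding assay across a panel of 456 kinases, with compound tested at 1 and 10 μM.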

Assay [15] addresses T2, Mitogen-activated protein kinase kinase kinase 7 (Homo sapiens) (UniProt O43318).
T2 sequence (whole entry): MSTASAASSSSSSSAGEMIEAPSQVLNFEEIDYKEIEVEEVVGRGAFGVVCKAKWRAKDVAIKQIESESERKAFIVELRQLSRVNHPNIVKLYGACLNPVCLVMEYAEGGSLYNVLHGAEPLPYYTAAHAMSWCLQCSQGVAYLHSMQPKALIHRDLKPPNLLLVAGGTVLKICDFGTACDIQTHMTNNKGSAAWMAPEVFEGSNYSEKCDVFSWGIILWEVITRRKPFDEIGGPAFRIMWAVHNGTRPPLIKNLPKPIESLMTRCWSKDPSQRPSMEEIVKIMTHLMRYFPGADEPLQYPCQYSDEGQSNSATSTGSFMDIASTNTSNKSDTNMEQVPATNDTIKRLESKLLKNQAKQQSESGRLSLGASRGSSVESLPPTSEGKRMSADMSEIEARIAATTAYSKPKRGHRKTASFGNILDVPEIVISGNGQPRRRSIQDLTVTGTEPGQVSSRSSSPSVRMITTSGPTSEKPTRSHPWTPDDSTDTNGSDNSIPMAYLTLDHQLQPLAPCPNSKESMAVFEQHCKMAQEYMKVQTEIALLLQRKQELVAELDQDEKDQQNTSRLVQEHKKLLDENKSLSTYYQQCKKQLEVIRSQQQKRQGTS
As to the kind of experiment: Inhibition of TAK1 in RA patient-derived synovial fibroblasts assessed as inhibition of poly(I:C)-induced cytokine secretion at 3 uM preincubated for 3 hrs followed by poly(I:C) stimulation measured after 18 hrs by sandwich immunoassay. The procedure, abridged: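 Primary RA synovial fibroblasts (donor RA2159) seeded 1000 cells/well and grown ~24 h at 37 °C, 5% CO2. Starved overnight in basal medium, then ~4 h in basal medium with 0.1% BSA. Two adjacent wells pooled per replicate, in biological duplicate. Supernatants diluted 1:3 and run on Luminex 27-plex/21-plex sandwich immunoassays for 48 analytes, with spiked-ligand and mock-supernatant background controls.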

Structures are written as SMILES. The source made the active and inactive calls. The calls are words filed in the database; no cut-off is given here.

Sequence of Inter-alpha-trypsin inhibitor heavy chain H2 (Homo sapiens) (P19823 whole entry): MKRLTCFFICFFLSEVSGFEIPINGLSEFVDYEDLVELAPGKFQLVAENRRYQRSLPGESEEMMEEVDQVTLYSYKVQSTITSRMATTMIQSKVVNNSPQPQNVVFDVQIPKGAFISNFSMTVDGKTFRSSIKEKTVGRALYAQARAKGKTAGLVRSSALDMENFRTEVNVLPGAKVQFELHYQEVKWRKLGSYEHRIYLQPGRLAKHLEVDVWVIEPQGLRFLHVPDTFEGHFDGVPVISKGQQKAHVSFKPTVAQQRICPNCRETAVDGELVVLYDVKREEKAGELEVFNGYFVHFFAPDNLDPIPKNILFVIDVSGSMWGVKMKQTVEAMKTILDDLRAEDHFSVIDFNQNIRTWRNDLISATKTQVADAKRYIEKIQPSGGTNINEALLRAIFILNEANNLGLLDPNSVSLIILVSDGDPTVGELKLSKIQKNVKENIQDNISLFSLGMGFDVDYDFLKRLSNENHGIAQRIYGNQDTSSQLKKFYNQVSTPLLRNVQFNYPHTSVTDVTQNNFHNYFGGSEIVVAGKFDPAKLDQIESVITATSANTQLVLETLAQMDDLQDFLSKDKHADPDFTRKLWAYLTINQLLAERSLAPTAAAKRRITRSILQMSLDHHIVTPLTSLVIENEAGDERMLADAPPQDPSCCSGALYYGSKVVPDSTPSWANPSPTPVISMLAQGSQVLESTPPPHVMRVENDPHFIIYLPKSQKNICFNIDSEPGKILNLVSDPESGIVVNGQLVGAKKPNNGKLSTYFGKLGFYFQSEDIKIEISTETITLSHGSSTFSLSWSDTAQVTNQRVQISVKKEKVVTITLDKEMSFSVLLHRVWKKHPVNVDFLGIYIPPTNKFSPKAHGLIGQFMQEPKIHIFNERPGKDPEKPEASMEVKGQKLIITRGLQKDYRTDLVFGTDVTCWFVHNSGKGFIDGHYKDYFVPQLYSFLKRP
Sequence of RuvB-like 2 (Homo sapiens) (Q9Y230 whole entry): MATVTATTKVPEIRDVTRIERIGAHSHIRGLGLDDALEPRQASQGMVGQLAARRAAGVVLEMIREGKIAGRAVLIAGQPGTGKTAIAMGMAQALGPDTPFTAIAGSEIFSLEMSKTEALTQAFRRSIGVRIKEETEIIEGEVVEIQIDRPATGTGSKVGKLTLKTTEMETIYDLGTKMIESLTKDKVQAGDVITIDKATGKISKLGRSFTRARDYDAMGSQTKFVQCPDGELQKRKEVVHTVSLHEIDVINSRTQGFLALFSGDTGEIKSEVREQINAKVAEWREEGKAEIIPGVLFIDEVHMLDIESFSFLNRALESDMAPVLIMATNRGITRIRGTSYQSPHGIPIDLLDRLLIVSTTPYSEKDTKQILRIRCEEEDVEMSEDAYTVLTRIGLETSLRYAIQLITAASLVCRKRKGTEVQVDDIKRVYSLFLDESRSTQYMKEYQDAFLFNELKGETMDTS
Sequence of Kelch-like ECH-associated protein 1 (Homo sapiens) (Q14145 whole entry): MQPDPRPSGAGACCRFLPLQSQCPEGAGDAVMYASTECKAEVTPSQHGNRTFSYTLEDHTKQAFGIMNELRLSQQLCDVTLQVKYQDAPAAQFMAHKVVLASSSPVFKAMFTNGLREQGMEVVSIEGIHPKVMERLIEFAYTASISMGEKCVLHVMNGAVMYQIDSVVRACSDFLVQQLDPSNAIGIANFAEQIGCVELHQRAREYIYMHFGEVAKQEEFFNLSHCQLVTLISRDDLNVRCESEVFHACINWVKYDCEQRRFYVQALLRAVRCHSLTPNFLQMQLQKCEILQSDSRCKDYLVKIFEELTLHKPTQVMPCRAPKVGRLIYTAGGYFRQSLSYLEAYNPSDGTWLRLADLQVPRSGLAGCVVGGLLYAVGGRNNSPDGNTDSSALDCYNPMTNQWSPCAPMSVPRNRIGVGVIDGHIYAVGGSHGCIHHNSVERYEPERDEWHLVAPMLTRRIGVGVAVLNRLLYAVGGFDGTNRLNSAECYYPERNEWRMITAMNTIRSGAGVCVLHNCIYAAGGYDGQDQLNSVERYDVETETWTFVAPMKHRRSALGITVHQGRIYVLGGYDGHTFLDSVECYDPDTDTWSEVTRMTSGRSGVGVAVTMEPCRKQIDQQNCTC
Sequence of Tropomyosin alpha-4 chain (Homo sapiens) (P67936 whole entry): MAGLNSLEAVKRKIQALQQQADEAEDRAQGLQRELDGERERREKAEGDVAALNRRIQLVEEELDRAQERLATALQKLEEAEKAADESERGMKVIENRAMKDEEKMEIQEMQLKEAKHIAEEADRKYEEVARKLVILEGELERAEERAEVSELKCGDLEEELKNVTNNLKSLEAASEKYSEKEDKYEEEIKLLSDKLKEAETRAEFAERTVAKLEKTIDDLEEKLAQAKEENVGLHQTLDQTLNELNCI
Sequence of Cytochrome c (Homo sapiens) (P99999 whole entry): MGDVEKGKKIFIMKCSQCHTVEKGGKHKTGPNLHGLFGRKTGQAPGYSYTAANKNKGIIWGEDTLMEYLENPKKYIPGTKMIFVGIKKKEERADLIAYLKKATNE
Sequence of Probable ATP-dependent RNA helicase DDX17 (Homo sapiens) (Q92841 whole entry): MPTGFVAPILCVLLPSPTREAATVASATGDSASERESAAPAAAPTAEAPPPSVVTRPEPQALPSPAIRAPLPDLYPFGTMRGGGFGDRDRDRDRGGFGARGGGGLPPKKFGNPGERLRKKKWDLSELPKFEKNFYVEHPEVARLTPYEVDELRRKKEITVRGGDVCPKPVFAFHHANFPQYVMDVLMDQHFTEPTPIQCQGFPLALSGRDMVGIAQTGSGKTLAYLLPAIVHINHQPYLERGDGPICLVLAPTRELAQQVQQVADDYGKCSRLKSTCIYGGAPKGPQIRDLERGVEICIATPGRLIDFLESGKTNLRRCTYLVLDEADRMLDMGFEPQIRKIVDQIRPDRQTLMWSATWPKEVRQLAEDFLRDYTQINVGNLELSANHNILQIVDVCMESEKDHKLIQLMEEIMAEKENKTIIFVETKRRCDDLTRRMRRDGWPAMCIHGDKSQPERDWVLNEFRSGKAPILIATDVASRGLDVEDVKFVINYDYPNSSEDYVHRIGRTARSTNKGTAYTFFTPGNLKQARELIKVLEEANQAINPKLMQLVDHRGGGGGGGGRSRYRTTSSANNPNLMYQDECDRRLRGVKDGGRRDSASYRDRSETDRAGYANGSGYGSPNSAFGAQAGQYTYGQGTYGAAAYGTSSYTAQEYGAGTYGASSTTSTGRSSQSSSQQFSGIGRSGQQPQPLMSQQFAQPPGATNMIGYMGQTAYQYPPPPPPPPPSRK
Sequence of Cancer-related nucleoside-triphosphatase (Homo sapiens) (Q9BSD7 whole entry): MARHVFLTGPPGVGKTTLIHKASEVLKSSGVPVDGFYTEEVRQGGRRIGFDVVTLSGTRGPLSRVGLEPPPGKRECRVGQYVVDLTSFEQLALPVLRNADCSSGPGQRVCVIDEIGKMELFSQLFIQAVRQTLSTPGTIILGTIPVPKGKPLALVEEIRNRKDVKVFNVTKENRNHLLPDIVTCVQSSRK
Sequence of Aldehyde dehydrogenase family 3 member A2 (Homo sapiens) (P51648 whole entry): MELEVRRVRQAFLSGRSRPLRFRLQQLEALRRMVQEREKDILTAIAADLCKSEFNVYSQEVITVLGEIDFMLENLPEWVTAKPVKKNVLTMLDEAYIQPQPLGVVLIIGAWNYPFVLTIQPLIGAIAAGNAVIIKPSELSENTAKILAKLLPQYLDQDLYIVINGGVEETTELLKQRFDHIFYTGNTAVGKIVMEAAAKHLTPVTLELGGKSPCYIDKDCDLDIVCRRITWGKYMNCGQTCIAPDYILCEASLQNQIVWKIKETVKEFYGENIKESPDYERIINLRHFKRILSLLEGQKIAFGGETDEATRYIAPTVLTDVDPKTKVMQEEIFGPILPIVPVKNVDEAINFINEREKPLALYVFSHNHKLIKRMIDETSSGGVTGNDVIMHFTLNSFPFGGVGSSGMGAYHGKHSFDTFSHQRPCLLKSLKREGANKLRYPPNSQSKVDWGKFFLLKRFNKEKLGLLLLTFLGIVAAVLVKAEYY
Sequence of Plakophilin-1 (Homo sapiens) (Q13835 whole entry): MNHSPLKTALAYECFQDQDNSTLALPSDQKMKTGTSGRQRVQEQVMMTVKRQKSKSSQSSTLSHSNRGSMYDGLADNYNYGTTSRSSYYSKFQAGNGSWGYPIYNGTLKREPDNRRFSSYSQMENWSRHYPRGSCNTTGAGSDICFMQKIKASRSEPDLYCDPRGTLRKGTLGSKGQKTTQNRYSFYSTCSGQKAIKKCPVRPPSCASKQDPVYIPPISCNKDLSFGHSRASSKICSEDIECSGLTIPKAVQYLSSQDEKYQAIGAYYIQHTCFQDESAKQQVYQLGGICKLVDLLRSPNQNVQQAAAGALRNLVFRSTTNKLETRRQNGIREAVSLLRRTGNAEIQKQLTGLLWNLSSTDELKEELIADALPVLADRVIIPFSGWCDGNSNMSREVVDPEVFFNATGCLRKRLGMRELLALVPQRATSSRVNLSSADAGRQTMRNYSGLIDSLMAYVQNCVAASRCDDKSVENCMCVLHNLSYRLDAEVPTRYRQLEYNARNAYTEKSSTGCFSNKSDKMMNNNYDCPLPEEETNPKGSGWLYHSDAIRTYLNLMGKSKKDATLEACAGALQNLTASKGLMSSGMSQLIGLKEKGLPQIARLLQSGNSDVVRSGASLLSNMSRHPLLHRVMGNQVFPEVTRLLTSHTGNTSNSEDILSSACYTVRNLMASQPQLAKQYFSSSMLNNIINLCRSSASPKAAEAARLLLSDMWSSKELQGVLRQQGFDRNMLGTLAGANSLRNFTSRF

For the compound `C=CC(=O)Nc1ccccc1Nc1nc(Nc2ccc(N3CCN(CCOCCOCCOCCNC(=O)CCCC[C@@H]4SC[C@@H]5NC(=O)N[C@@H]54)CC3)cc2)ncc1Cl`, the result in [1], in assay [2], in assay [3], in assay [4], in [5] and in [6] was Active. The outcome in [7], in [8], in assay [9], in assay [10], in [11] and in assay [12] was Active. For the same compound, the outcome in assay [13] was Active.

For `COc1cc(O)c2c(c1)/C=C/C[C@H](O)[C@H](O)C(=O)/C=C\C[C@H](C)OC2=O`, the Activity in assay [14] amounted to 19%.

For the compound `C=CC(=O)Nc1ccccc1Oc1nc(Nc2cnn(CCOC)c2)ncc1Cl`, the inhibition result in assay [15] was “Active”.
